# Screening results (PubChem)
# Bfl-1 A1 inh: caspase 3/7 activation in MEF A1-2A-BIM cells, primary screen, A1 inhibitor project, cell-based, luminescence, HTS. Caspase-Glo 3/7 luminescence, 3 h; percent of clofoctol response, vehicle zero. 330,000 tested, 0.066% active. caspase activation, % (no concentration beside the values). AID 2462, 2010;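 active means over half of replicate activation scores above 10%, or exactly half above 10 with the replicate mean above 10; inconclusive means replicate mean below 10 yet half the replicates above 10; inactive means over half of replicates below 10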
# CSC inhib: cancer stem cell viability inhibitors, primary screen, luminescence; cancer stem cell-like cells viability; 300,000 tested, 1.1% active; inhibition, % at 7.5 µM; in the data active means inhibition above about 75%; inconclusive means no clear call, values can overlap the other calls; tested in HMLE shEcad cells
# Calb FLC: C. albicans growth inhibition with fluconazole, primary screen, CaCi-2 strain, Alamar Blue fluorescence; C. albicans CaCi-2 + fluconazole, 48 h; growth inhibition, % (concentration not given with the values); 300,000 tested, 0.57% active; AID 1979, 2009;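 active means growth inhibition above about 58% in most replicates, limit read from the data, passing the limit was not always enough; inconclusive means exactly half the replicates above a set limit; inactive means most replicates below a set limit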;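 further: all wells also contain fluconazole at 8 µg/ml as a sub-toxic cotreatment; 0% = median of DMSO wells and 100% = median of geldanamycin control wells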
# H9c2 TAG inh: inhibitors of triacylglycerol accumulation, primary screen, cell-based, uHTS, fluorescence, H9c2; inhibition, % at 12.5 µM; 230,000 tested, 0.66% active; H9c2 cells, Nile Red lipid (TAG) fluorescence; cells loaded with 200 µM oleic acid;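 active means pattern-corrected inhibition of lipid staining of at least 50% with the nuclear-stain viability signal not falling by more than 50%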;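 further: 0% = DMSO wells and 100% = triacsin C control wells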
# Beta cell apopt: inhibitors of cytokine-induced beta cell apoptosis, primary screen, luminescence; INS-1E cytokine-induced death, ATP luminescence, 48 h; percent of positive-control rescue, neutral wells zero; protection from apoptosis, % (no concentration beside the values); 300,000 tested, 0.8% active;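 active means Every replicate reaches about 75%, or at least half do and their mean reaches it too, limit read from the data; inconclusive means At least half of replicates reach the limit but their mean does not; inactive means Under half of replicates reach the limit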;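 further: 0% = cytokine-treated negative control wells and 100% = positive control rescue; higher means more ATP so stronger rescue from cytokine killing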
# T cruzi repl: inhibitors of intracellular T. cruzi growth, primary screen, luminescence, NIH3T3 host cells; T. cruzi beta-gal in NIH3T3, 90 h; inhibition, % (test concentration not listed); 300,000 tested, 1.4% active;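 active means mean inhibition across valid replicates above about 55%, limit read from the data; inconclusive means mean below that limit but half or more replicates reach it; inactive means mean below it, under half of replicates reach it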;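 further: signal also drops with host cell toxicity which is not excluded here; 0% = plate median of DMSO wells and 100% = zero luminescence signal; higher percent means less beta-gal luminescence so fewer parasites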
#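 Material: NIH/3T3 host cells with β-galactosidase reporter T. cruzi; Input: 5,000 host fibroblasts per well; Medium: DMEM, 2% fetal bovine serum; Compound: 50 nL DMSO compound solution per well; Schedule: 3 h host attachment, then at least 90 h co-culture; Detection: luminescent β-galactosidase signal after 60 min lysis.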
# Starred values were filed as active, the others as inactive; ? = inconclusive; . = no result given. Shown are actives, neighbours in structure and some others; about 3.1% of the full set was active somewhere.
SMILES,Bfl-1 A1 inh,CSC inhib,Calb FLC,H9c2 TAG inh,Beta cell apopt,T cruzi repl
Cc1cc2cc(CNC(=O)C(C)Oc3ccccc3)ccc2n1C (stereo unspecified),0,1,-6,-2,4,45
C=CC(C)(C)c1c(O)c(CC=C(C)C)c(O)c2c(=O)c3ccc(O)c(O)c3oc12,0,-7,84*,.,107*,?
Cc1[nH]c2ccccc2c1C(c1ccccn1)N1CCCC1 (stereo unspecified),0,14,4,-6,-3,1
CCCCN(C)CC(O)Cn1cc(/C=C/C(=O)c2ccc(OCC)cc2)c2ccccc21 (stereo unspecified),0,99*,2,.,9,59*
Nc1c(S(=O)(=O)c2ccccc2)c2nc3ccccc3nc2n1/N=C/c1cccc(O)c1,2,104*,1,5,14,43
CCCC(=O)NC1=C(Cl)C(=O)c2ccccc2C1=O,.,.,.,27,.,.
CC(C)(C)CC(=O)N1CCN(c2ccc(S(=O)(=O)N3CCOCC3)cc2[N+](=O)[O-])CC1,1,-14,.,9,-1,.
O=C(O)CCS(=O)(=O)c1nc(-c2cccs2)cc(C(F)(F)F)n1,-1,3,32,.,-9,-32
N#CCSc1nc2c(c(=O)n1Cc1ccco1)C1(CCCC1)Cc1ccccc1-2,-1,83*,3,-18,0,36
c1ccc(-c2nc(NCC3CCCO3)c3ccccc3n2)nc1 (stereo unspecified),0,-6,-39,-33,115*,27
N#CC(C#N)=C1C=CC=CN1/C(=C\c1ccccc1Cl)C(=O)c1ccccc1,14*,57,.,.,47,.
CCn1c2c(c(=N)c3c1CCC3)CCCC2,0,-10,-2,-7,13,-3
Cc1cc(C)cc(NS(=O)(=O)c2ccc3[nH]cc(C(=O)NCc4ccco4)c(=O)c3c2)c1,0,99*,-5,15,25,-1
O=C(Nc1cccc(S(=O)(=O)N2CCCCC2)c1)c1ccc([N+](=O)[O-])o1,0,78*,?,74*,-11,40
COc1ccc(/C=C/C(=O)OCCCN(C)C)cc1,0,-3,-20,.,-6,57*
C/C(=N/NC(=O)c1cc(-c2ccc(Cl)s2)[nH]n1)c1ccco1,-1,7,13,-7,-3,-8
Oc1ccccc1N=N/C(=N/Nc1ccccc1O)c1ccccc1,0,18,-10,3,1,-18
Cc1nnsc1-c1onc(C)c1C(=O)Nc1cc(Cl)cc(Cl)c1,0,25,-6,1,77*,23
COc1ccc([N+](=O)[O-])cc1NC(=O)CSCc1ccc(Br)cc1,-1,.,-20,.,-3,-1
NC(=O)c1ccc(CN2CCc3ccccc3C2)cc1,1,6,1,.,.,-4
O=C(NCCc1ccccc1)c1cc(-c2ccccc2)c(N2CCOCC2)s1,0,81*,-6,.,5,35
S=C(c1cn(CCOc2cccc3ccccc23)c2ccccc12)N1CCCC1,0,4,-3,.,105*,40
O=C(COc1ccc(Br)cc1Cl)NC1CCN(Cc2ccccc2)CC1,0,4,-4,-11,-4,61*
Cc1ccc(-n2c(=O)[nH]c3c(C(N)=O)nc(C(C)C)nc32)cc1,1,1,11,.,1,4
O=C(CCC(=O)Nc1ccc(Cl)cc1Cl)N/N=C/c1ccc([N+](=O)[O-])o1,0,-9,101*,.,107*,60*
O=C(OCc1ccc(O)cc1)c1c(-c2ccsc2)oc2ccc(N3CCOCC3)cc12,-1,74,0,32,14,28
CCn1c(CNS(=O)(=O)c2ccc(Br)cc2)n[nH]c1=S,0,-6,17,4,1,-4
Cc1ccc(S(=O)(=O)NC(CC(C)C)C(=O)NCC(C)(C)N2CCOCC2)cc1 (stereo unspecified),0,-6,4,6,4,-12
